Results: publication PMC8633684 (Translational Oncology, 2021)

Columns and labels:
[1] = Pharmacokinetic analysis, plasma and tissue concentration; assay type: in vivo, CD1 mice; conditions: CD1, mouse, 1 mg/kg
[2] = system: KP-4 transplanted tumor; test: KP-4 xenograft, 6 days of treatment followed by 3 days off-drug; assay type: in vivo, BALB/c Nude mice; conditions: compared with vehicle group
[3] = system: MCL-1; test: MCL-1 protein in KP-4 transplanted tumor homogenate; assay type: in vivo, BALB/c Nude mice; conditions: KP-4 xenograft, BS-HH-002 5.4 mg/kg, versus vehicle group
Outline: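 The model was KP-4 subcutaneous xenografts in BALB/c Nude mice. Tumors from at least five mice in each of the vehicle, gemcitabine and test compound (5.4 mg/kg) groups were analysed. MCL-1 and BCL-XL protein levels were measured by Western blot with β-actin or β-Tubulin as internal reference.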

[4] = system: TIP30/CC3; test: Immunofluorescence of TIP30/CC3 in KP-4 tumor sections; assay type: in vivo, BALB/c Nude mice; conditions: BS-HH-002 at 3.0 mg/kg, p = 0.004, p = 0.461

Which results are given for COC(=O)C[C@](O)(CCCC(C)(C)O)C(=O)O[C@@H]1C(OC)=C[C@]23CCCN2CCc2cc4c(cc2[C@H]13)OCO4 [HHT, homoharringtonine]?
concentration at 2 h ([1]; bone marrow, po): 669 ng/mL; concentration at 8 h ([1]; bone marrow, po): 48.6 ng/mL; concentration at 0.5 h ([1]; bone marrow, sc): 141 ng/mL; concentration at 2 h ([1]; bone marrow, sc): 412 ng/mL; concentration at 8 h ([1]; bone marrow, sc): 43.5 ng/mL; concentration at 0.5 h ([1]; brain, sc): 11 ng/mL; concentration at 2 h ([1]; brain, sc): 6.37 ng/mL; concentration at 8 h ([1]; brain, sc): 4.97 ng/mL; concentration at 0.5 h ([1]; esophagus, po): 607 ng/mL; concentration at 0.5 h ([1]; esophagus, sc): 138 ng/mL; concentration at 2 h ([1]; esophagus, sc): 185 ng/mL; concentration at 8 h ([1]; esophagus, sc): 52.6 ng/mL; concentration at 0.5 h ([1]; heart, po): 125 ng/mL; concentration at 2 h ([1]; heart, po): 321 ng/mL; concentration at 8 h ([1]; heart, po): 156 ng/mL; concentration at 0.5 h ([1]; heart, sc): 541 ng/mL; concentration at 2 h ([1]; heart, sc): 254 ng/mL; concentration at 8 h ([1]; heart, sc): 115 ng/mL; concentration at 0.5 h ([1]; kidney, po): 25.4 ng/mL; concentration at 2 h ([1]; kidney, po): 117 ng/mL; concentration at 8 h ([1]; kidney, po): 33.5 ng/mL; concentration at 0.5 h ([1]; kidney, sc): 2010 ng/mL; concentration at 2 h ([1]; kidney, sc): 796 ng/mL; concentration at 8 h ([1]; kidney, sc): 95.6 ng/mL; concentration at 24 h ([1]; kidney, sc): 5.04 ng/mL; concentration at 0.5 h ([1]; large intestine, po): 105 ng/mL; concentration at 2 h ([1]; large intestine, po): 528 ng/mL; concentration at 8 h ([1]; large intestine, po): 689 ng/mL; concentration at 0.5 h ([1]; large intestine, sc): 1030 ng/mL; concentration at 2 h ([1]; large intestine, sc): 807 ng/mL; concentration at 8 h ([1]; large intestine, sc): 502 ng/mL; concentration at 24 h ([1]; large intestine, sc): 35.4 ng/mL; concentration at 0.5 h ([1]; liver, po): 184 ng/mL; concentration at 2 h ([1]; liver, po): 296 ng/mL; concentration at 8 h ([1]; liver, po): 173 ng/mL; concentration at 0.5 h ([1]; liver, sc): 983 ng/mL; concentration at 2 h ([1]; liver, sc): 615 ng/mL; concentration at 8 h ([1]; liver, sc): 80.2 ng/mL; concentration at 24 h ([1]; liver, sc): 4.53 ng/mL; concentration at 0.5 h ([1]; lung, po): 135 ng/mL; concentration at 2 h ([1]; lung, po): 807 ng/mL; concentration at 8 h ([1]; lung, po): 73.6 ng/mL; concentration at 0.5 h ([1]; lung, sc): 693 ng/mL; concentration at 2 h ([1]; lung, sc): 287 ng/mL; concentration at 8 h ([1]; lung, sc): 62.5 ng/mL; concentration at 24 h ([1]; lung, sc): 5.8 ng/mL; concentration at 0.5 h ([1]; pancreas, po): 85.8 ng/mL; concentration at 2 h ([1]; pancreas, po): 228 ng/mL; concentration at 8 h ([1]; pancreas, po): 211 ng/mL; concentration at 24 h ([1]; pancreas, po): 4.86 ng/mL; concentration at 0.5 h ([1]; pancreas, sc): 753 ng/mL; concentration at 2 h ([1]; pancreas, sc): 512 ng/mL; concentration at 8 h ([1]; pancreas, sc): 215 ng/mL; concentration at 24 h ([1]; pancreas, sc): 5.62 ng/mL; concentration at 0.5 h ([1]; plasma, po): 14.8 ng/mL; concentration at 2 h ([1]; plasma, po): 47.7 ng/mL; concentration at 8 h ([1]; plasma, po): 13.7 ng/mL; concentration at 0.5 h ([1]; plasma, sc): 166 ng/mL; concentration at 2 h ([1]; plasma, sc): 48.9 ng/mL; concentration at 8 h ([1]; plasma, sc): 11.1 ng/mL; concentration at 24 h ([1]; plasma, sc): 0.929 ng/mL; concentration at 0.5 h ([1]; spleen, po): 184 ng/mL; concentration at 2 h ([1]; spleen, po): 742 ng/mL; concentration at 8 h ([1]; spleen, po): 225 ng/mL; concentration at 0.5 h ([1]; spleen, sc): 1990 ng/mL; concentration at 2 h ([1]; spleen, sc): 1290 ng/mL; concentration at 8 h ([1]; spleen, sc): 282 ng/mL; concentration at 24 h ([1]; spleen, sc): 16.5 ng/mL; concentration at 0.5 h ([1]; stomach, po): 1360 ng/mL; concentration at 2 h ([1]; stomach, po): 806 ng/mL; concentration at 8 h ([1]; stomach, po): 870 ng/mL; concentration at 0.5 h ([1]; stomach, sc): 999 ng/mL; concentration at 2 h ([1]; stomach, sc): 587 ng/mL; concentration at 8 h ([1]; stomach, sc): 128 ng/mL; concentration at 24 h ([1]; stomach, sc): 9.84 ng/mL

Which results are given for Nc1ccn([C@@H]2O[C@H](CO)[C@@H](O)C2(F)F)c(=O)n1 [gemcitabine, Gemcitabine]?
tumor volume [2]: decreased significantly; MCL-1 protein level in tumor cells [3]: no significant difference; CC3 protein expression [4]: significantly increased
